The list is not random: actives were taken first. Their share in the collection is about 0.9%.
SKN-1 block: suppressors of acrylamide-induced Pgst-4::GFP reporter in worms, primary screen, SKN-1 inhibitor project, whole organism, uHTS, GFP/RFP fluorescence ratio, strain VP596. C. elegans VP596 Pgst-4::GFP/RFP ratio, 24 h. inhibition, % at 21.8 µM. hit rate 0.49% among 360,000. AID 624304, 2012;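 active = interference check ratio from 0.5 to 1.5 plus GFP to RFP signal ratio inhibition reaching or exceeding a fixed threshold, cut at about 30% in these data, passing the limit was not always enough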
MT1-MMP act inh: blockers of MT1-MMP proenzyme processing, primary screen, HT1080 RFP-PRO-GFP cells, GFP/RFP fluorescence; Matrix metalloproteinase-14 (Homo sapiens), P50281; GFP/RFP ratio fluorescence, overnight; percent of plate control window, DMSO zero; hit rate 0.061% among 360,000; GFP/RFP ratio change, % at 20 µM;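 active = GFP/RFP ratio change of at least 30% with cell ATP level not reduced by more than half and red fluorescence within 50% of control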
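Assay system: HT1080 RFP-PRO-GFP cells. Benchmarks: DMSO vehicle wells and RFP-L50D-GFP reporter cell wells. Times: overnight cell settling, then overnight compound exposure, 37 °C, 5% CO2. Compound: 20 µM single dose, 1% DMSO. Read-out basis: GFP/RFP fluorescence ratio.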
DAGLB inh: DAGLB lipase inhibitors, primary screen, biochemical, fluorescence, HTS. inhibition, % at 5.17 µM. Diacylglycerol lipase-beta (Homo sapiens), Q8NCG7. HEK293T DAGLB membrane lysate, EnzChek fluorogenic substrate. hit rate 0.059% among 340,000; in the data active = inhibition above about 34%;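 note: 0% = enzyme with vehicle and 100% = wells lacking enzyme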
DDE Tn7 FP inh: inhibitors of Tn7 peptide binding to fibrin DD(E), primary screen, biochemical, fluorescence polarization, human fibrin, Tn7 probe; Fibrinogen beta chain (Homo sapiens), P02675; FP displacement of FITC-Tn7 peptide from fibrin DD(E); 0% = median of compound wells per plate; inhibition, % at 8.3 µM; hit rate 0.13% among 370,000; AID 720508, 2013;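 active = inhibition above the mean of compounds falling within the control limits plus 3 SD of them, cut at about 14% in these data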;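 note: 0% = plate median of compound wells and 100% = 10 µM Aha-Tn7 peptide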
Target sequence (P02675 whole entry, looked up): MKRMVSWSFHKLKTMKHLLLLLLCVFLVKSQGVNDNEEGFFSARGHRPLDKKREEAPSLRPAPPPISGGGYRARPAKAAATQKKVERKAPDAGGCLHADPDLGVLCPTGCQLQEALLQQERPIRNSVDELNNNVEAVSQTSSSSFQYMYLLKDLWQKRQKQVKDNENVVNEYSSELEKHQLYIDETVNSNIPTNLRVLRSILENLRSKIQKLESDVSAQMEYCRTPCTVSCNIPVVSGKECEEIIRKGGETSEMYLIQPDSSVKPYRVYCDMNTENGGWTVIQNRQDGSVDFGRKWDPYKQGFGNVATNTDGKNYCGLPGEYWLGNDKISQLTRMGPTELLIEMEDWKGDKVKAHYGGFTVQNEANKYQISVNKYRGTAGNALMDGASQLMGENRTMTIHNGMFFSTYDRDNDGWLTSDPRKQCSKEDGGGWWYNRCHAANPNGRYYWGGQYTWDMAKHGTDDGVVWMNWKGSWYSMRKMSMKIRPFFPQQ
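System: human fibrin DD(E); quantity: Fibrin-DD(E) at 2 µM final; also added: fluorescent Tn7 probe at 0.1 µM; compound dosing: single nominal test concentration of 8.3 µM per compound; schedule: 10 min preincubation, 3 h with tracer, room temperature; detection: fluorescence polarization of the labelled Tn7 tracer; repeats: one replicate per compound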
DDE Tn6 FP inh: inhibitors of Tn6 peptide binding to fibrin DD(E), primary screen, biochemical, fluorescence polarization, human fibrin, Tn6 probe. Fibrinogen beta chain (Homo sapiens), P02675. Fibrin DD(E) TRITC-Tn6 fluorescence polarization displacement. inhibition, % at 8.3 µM. hit rate 0.21% among 370,000;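 active = inhibition above a per-campaign cutoff: mean of compounds within control limits plus 3 SD, cut at about 15% in these data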;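 note: 0% = median of all compound wells on the plate and 100% = blocking peptide control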
PolyA inhibitor: polyadenylation inhibitors in yeast reporter cells, primary screen, luminescence, S. cerevisiae | AID 1875, 2009 | hit rate 0.02% among 300,000 | activity score, % at 12 µM | S. cerevisiae SKY197-pL101 polyadenylation reporter, beta-gal luminescence; efflux-impaired pdr1/pdr3 knockout yeast; score 100 = 6 SD above DMSO;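 active = lowest replicate activity score at least 50, where 100 means six control SD above control mean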;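 note: yeast exposed to compound for 9 h at 30 °C; higher score means more reporter readthrough which indicates perturbed polyadenylation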
Numbers without * were called inactive; . = no result given.

SMILES | SKN-1 block | MT1-MMP act inh | DAGLB inh | DDE Tn7 FP inh | DDE Tn6 FP inh | PolyA inhibitor
O=C(NCC(c1ccccc1)c1ccccc1)[C@H](Cc1c[nH]c2ccccc12)NC1(C(=O)NC2CCCCC2)CCCCCC1 | . | . | . | -3 | -5 | .
Cc1ccc(NC(=O)CSc2nnc(-c3cccnc3)n2Cc2ccco2)c(C)c1 | . | . | . | 6 | 0 | .
Nc1ccc2c(Cl)cc(Cl)cc2c1 | 63* | -3 | -3 | 5 | -2 | .
CCC1=NN2C(=N)/C(=C\c3ccc(SCc4ccco4)o3)C(=O)N=C2S1 | 50 | -40 | 9 | -19 | -3 | -4
CN(CCO)c1cccc2c1S(=O)(=O)N(Cc1cn(Cc3ccc(F)cc3)nn1)Cc1ccccc1O2 | . | . | . | -3 | -7 | .
CC1=C(C(=O)OCC2CCCO2)C(c2ccccc2OC(C)C)C2=C(CC(c3ccco3)CC2=O)N1 (centres undefined) | 40* | -3 | -12 | 6 | -4 | 22
C/C(=C\C=C(C#N)C#N)c1cc(C#N)c(N)o1 | 76 | -8 | 12 | -14 | -9 | 59*
Cn1c(-c2ccc(CN3CCCCC3)o2)nc2ccccc21 | 36* | -1 | 1 | -3 | 0 | -7
C=CCOc1ccc2c(CC)cc(=O)oc2c1C | 72* | -5 | -9 | 0 | -6 | -16
N#C/C(=C\c1ccc(N2CCOCC2)o1)c1ccccc1 | 19 | -37 | 0 | 4 | 1 | -9
Cc1ccc(C(=O)c2no[n+]([O-])c2C(=O)c2ccc(C)cc2)cc1 | -13 | 3 | -4 | -2 | -5 | 100*
CCc1c(C)nc2cc(-c3ccccc3)[nH]n2c1=O | 36* | -9 | -3 | 6 | -3 | 2
CN(C)c1ccc(/C=N/NC2=NS(=O)(=O)c3ccccc32)cc1 | 39* | -3 | 1 | 3 | 3 | -9
Cc1ccc2c(c1)C(c1ccccc1)N(C(=O)c1ccc(Br)o1)CC(=O)N2 (centres undefined) | 7 | -14 | 2 | -5 | 2 | 1
Cc1ccc(NC(=O)NCCN2CCCCC2)cc1Cl | -3 | 1 | -1 | 3 | -1 | -8
CN(CCCN1CCOCC1)C(=O)c1cc(COc2cccc(C(F)(F)F)c2)on1 | 45* | 2 | 1 | 4 | -1 | 0
COc1cc2c(cc1OC)C(c1ccccc1)N(C(=O)CCl)CC2 (centres undefined) | 34* | 0 | 1 | -2 | 3 | -11
Cn1c(Cc2c[nH]c3ccccc23)n[nH]c1=S | 44* | -4 | 0 | -2 | 4 | -12
O=C(NCCNC(=O)c1ccccn1)c1ccc(Cl)cc1 | 6 | 1 | 2 | 0 | 10 | 1
COc1ccc(NC(=O)C[C@H]2C(=O)N(c3ccc(OC)cc3)C[C@@H]2c2ccc(Br)cc2)cc1 | 5 | 3 | 0 | 6 | 0 | .
CCOC(=O)N1CCN(C(=O)c2ccc3c(c2)sc2nc(-c4ccc(OC)cc4)cn23)CC1 | 3 | 3 | 2 | 5 | -1 | 7
CCn1c2ccccc2c2cc(/C=N/NC(=O)c3cccc(C)c3)ccc21 | 45* | -4 | -1 | 3 | -7 | 12
O=[N+]([O-])c1ccc(COc2cccc3cccnc23)cc1 | 36* | 3 | -3 | 8 | -4 | 3
Brc1ccc(C2=CC(c3cccs3)n3ncnc3N2)cc1 (centres undefined) | -75 | -269 | -236 | 19* | 4 | -33
Cc1ccc(CSCC(=O)N2CCOCC2)cc1 | 44* | -2 | 1 | 7 | 4 | 5
SMILES | SKN-1 block | MT1-MMP act inh | DAGLB inh | DDE Tn7 FP inh | DDE Tn6 FP inh | PolyA inhibitor
O=C(NC1CCc2ccccc21)c1cc(-c2ccc(Cl)cc2)nc2ccccc12 (centres undefined) | . | . | . | 1 | -6 | .
Nn1c(SCC(=O)NC2CCCCC2)nnc1-c1cc(-c2ccccc2)n[nH]1 | . | . | . | -4 | -2 | .
c1ccc(CSc2ncnc3ccccc23)cc1 | 59* | -8 | -4 | 1 | 2 | -25
COC(=O)C12C=C3CC(C4CC4)=C3C(=O)N1Cc1[nH]c3ccccc3c1C2 (centres undefined) | . | . | . | -2 | -5 | .
CCC[C@H]1[C@@H](OC(=O)NCc2cccnc2)CC[C@@]23CCCN2C(=O)CCC[C@@H]13 | . | . | . | 2 | -2 | .
COc1ccc(/C=C/C(=O)Nn2cnnc2)cc1 | 7 | 4 | 1 | -2 | 1 | 9
COC(=O)[C@]12C[C@H](CC(=O)N3CCSCC3)C(=O)N(CCc3ccc(OC)c(OC)c3)C1=C[C@H](C(C)(C)C)O[C@@H]2C | . | . | . | 5 | 3 | .
COc1ccc(-c2cc(C(=O)Nc3c(C)n(C)n(-c4ccccc4)c3=O)c3ccccc3n2)c(OC)c1 | 36* | -4 | 0 | 1 | 0 | -13
CCOc1ccc(-c2nnc(-c3cccs3)o2)cc1 | 70* | 0 | -19 | -7 | 6 | 12
Cc1nc(Oc2ccccc2)c2oc3ccccc3c2n1 | 38* | 1 | -2 | 2 | 0 | -27
CCn1c(COc2ccccc2)nnc1SCC(=O)Nc1ccc(S(=O)(=O)Nc2cc(C)nc(C)n2)cc1 | . | . | . | -10 | 4 | .
CCCCC(=O)OCC(=O)C1(O)Cc2c(O)c3c(c(O)c2C(OC2CC(NC(=O)C(F)(F)F)C(O)C(C)O2)C1)C(=O)c1c(OC)cccc1C3=O (centres undefined) | 81 | -19 | 27 | 0 | 43* | .
Cc1cc(C(=O)COc2ccccc2C(N)=O)c(C)n1C | 1 | 3 | 0 | -4 | 1 | -5
COc1nc(-c2ccccc2)nnc1-c1ccccc1 | 52* | -3 | -7 | -5 | 6 | -20
CC(COc1cc(F)cc(C#N)c1)CN1CCC(C(O)(c2ccccc2)c2ccccc2)CC1 (centres undefined) | . | . | . | -4 | -6 | .
Cc1ccc(NC(=O)Cn2c(=O)cnc3ccccc32)cc1S(=O)(=O)N1CCCCC1 | 14 | -9 | 0 | 2 | -3 | .
O=C1NC(=S)S/C1=C\c1cc(Cl)cc(Cl)c1O | 58 | 15 | 34 | -12 | 25* | .
COc1ccc(-c2c(Cc3ccccc3)nc(NC(=O)c3ccccc3)n2Cc2ccc(OC)cc2OC)cc1 | . | . | . | 7 | -6 | .
CN1/C(=C\C(=O)CSc2nnc(N)s2)C(C)(C)c2ccccc21 | 14 | 7 | -2 | 0 | 1 | 12
Nc1c(C(=O)N2CCN(CCc3ccccc3)CC2)cnn1-c1ccccc1 | . | . | . | 6 | 2 | .

Compound activity from PubChem.
